Experimental data of several laboratories.
Lines come from different studies, so protocols differ.
JAK1 JH2: Tyrosine-protein kinase JAK1, JH2 (JAK1, Homo sapiens, UniProt P23458)
JAK1: Tyrosine-protein kinase JAK1 (JAK1, Homo sapiens, UniProt P23458)
JAK1 JH1: Tyrosine-protein kinase JAK1, JH1 (JAK1, Homo sapiens, UniProt P23458)

SMILES	target	test	conditions	quantity	value
N#CC1(c2ccccn2)CCN(Cc2cc(C(=O)O)c(=O)n3ccccc23)CC1	JAK1 JH2	cell-free assay, competition with immobilised ligand	1 µM	remaining binding	84%
CC(C)(C)c1cc(C=C(C#N)C#N)cc(Br)c1O	JAK1	enzyme activity, inhibitor	0.5 µM	remaining activity	107%
Cn1cncc1[C@](O)(COc1ccc(C#N)cc1-c1ccc(OC(F)(F)F)cc1)c1ccc(C#N)cc1	JAK1 JH2	cell-free assay, competition with immobilised ligand	1 µM	remaining binding	70%
Cc1nn(C)cc1-c1nc2c(N3CCN(Cc4ccc(Cl)cc4)CC3)c(Cl)cnc2[nH]1	JAK1 JH1	binding, competition with immobilised ligand	1 µM	remaining binding	46%
COc1cc(Nc2ncc(F)c(Nc3ccc4c(n3)NC(=O)C(C)(C)O4)n2)cc(OC)c1OC	JAK1 JH1	binding, competition with immobilised ligand	10 µM	inhibition	100%
Cn1cc(-c2cc(F)cc(N3CCn4c(cc5c4CCCC5)C3=O)c2CO)cc(Nc2ccc(N3CCN(C4COC4)CC3)cn2)c1=O	JAK1	enzyme activity, inhibitor	0.1 µM	inhibition	6%
O=c1[nH]c2ccccc2n1C1CCN(Cc2ccc(-c3[nH]c4cc5ncnc5cc4nc3-c3ccccc3)cc2)CC1	JAK1	cell-free assay	0.5 µM	remaining signal	94.6%
COc1ncccc1-c1cnn2ccc(N3CCN(C(=O)OC(C)C)CC3)nc12	JAK1	binding, competition with immobilised ligand	1 µM	remaining binding	100%
C#Cc1n[nH]c2c(-c3cn(C(C)c4ccccn4)c(=O)[nH]c3=O)cc(F)cc12 (centres unmarked)	JAK1	enzyme activity, inhibitor	1 µM	inhibition	-2.3%
Cn1cc(-c2cccc(N3CCc4c(sc5c4CC(C)(C)C5)C3=O)c2CO)cc(Nc2ccncn2)c1=O	JAK1	enzyme activity, inhibitor	1 µM	inhibition	-2%
Nc1ncc(-c2nc(N3CCOCC3)nc(N3CCOCC3)n2)c(C(F)F)n1	JAK1 JH1	binding, competition with immobilised ligand	10 µM	remaining binding	90%
